# In ChEMBL document CHEMBL4261600 (Eur J Med Chem, 2018):
# What was measured:
# [1] = target: Cyclin-dependent kinase 9 (Homo sapiens, UniProt P50750); assay: Inhibition of CDK9 in human MV4-11 cells assessed as decrease in RNA polymerase 2 phosphorylation at Ser 2 residues in CTD domain after 2 hrs by immunoblotting analysis; format: cell-based
# [2] = target: Calcium/calmodulin-dependent protein kinase type 1 (Homo sapiens) (UniProt Q14012); assay: Binding affinity to wild-type human full length CAMK1 (M1 to L370 residues) expressed in bacterial expression system assessed as remaining unbound target protein level at 1000 nM by Kinomescan method relative to control
# Method in brief: (§1)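 Single-point competition binding screen across a panel of 468 kinases and mutants, with the inhibitor at 1 μM. Binding is read out as percent of a DMSO control, and targets below 1 percent control were classed as strong binders.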
# [3] = target: Casein kinase I isoform alpha-like (Homo sapiens) (UniProt Q8N752); assay: Binding affinity to wild-type human full length CSNK1A1L (M1 to N337 residues) expressed in bacterial expression system assessed as remaining unbound target protein level at 1000 nM by Kinomescan method relative to control; method in brief: as §1
# [4] = target: Casein kinase I isoform gamma-1 (Homo sapiens) (UniProt Q9HCP0); assay: Binding affinity to wild-type human partial length CSNK1G1 (T15 to S353 residues) expressed in bacterial expression system assessed as remaining unbound target protein level at 1000 nM by Kinomescan method relative to control
# Method in brief: (§2)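 KINOMEscan competition binding profile across a panel of 468 kinases and mutants, with the inhibitor tested at a single concentration of 1 μM. Binding is reported as percent of control, meaning signal relative to a DMSO control.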
# [5] = target: Epithelial discoidin domain-containing receptor 1 (Homo sapiens) (UniProt Q08345); assay: Binding affinity to wild-type human partial length DDR1 (R565 to V876 residues) expressed in bacterial expression system assessed as remaining unbound target protein level at 1000 nM by Kinomescan method relative to control
# [6] = target: Insulin receptor-related protein (Homo sapiens) (UniProt P14616); assay: Binding affinity to wild-type human partial length INSRR (R950 to E1278 residues) expressed in bacterial expression system assessed as remaining unbound target protein level at 1000 nM by Kinomescan method relative to control
# [7] = target: Tyrosine-protein kinase JAK3 (Homo sapiens) (UniProt P52333); assay: Binding affinity to wild-type human partial length JAK3 JH1 catalytic domain (I781 to S1124 residues) expressed in mammalian expression system assessed as remaining unbound target protein level at 1000 nM by Kinomescan method relative to control
# [8] = target: Mitogen-activated protein kinase kinase kinase 13 (Homo sapiens) (UniProt O43283); assay: Binding affinity to wild-type human full length LZK (M1 to W966 residues) expressed in mammalian expression system assessed as remaining unbound target protein level at 1000 nM by Kinomescan method relative to control; method in brief: as §2
# [9] = target: Mitogen-activated protein kinase kinase kinase 1 (Homo sapiens) (UniProt Q13233); assay: Binding affinity to wild-type human partial length MAP3K1 (L1202 to W1512 residues) expressed in mammalian expression system assessed as remaining unbound target protein level at 1000 nM by Kinomescan method relative to control
# [10] = target: Dual specificity mitogen-activated protein kinase kinase 5 (Homo sapiens) (UniProt Q13163); assay: Binding affinity to wild-type human partial length MEK5 (L98 to P448 residues) expressed in mammalian expression system assessed as remaining unbound target protein level at 1000 nM by Kinomescan method relative to control
# Method in brief: (§3)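 KINOMEscan binding panel of 468 kinases/mutants. Inhibitor was tested at a single concentration of 1 μM. Binding is reported as percent of control, defined relative to a DMSO control.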
# [11] = target: Tyrosine-protein kinase Mer (Homo sapiens) (UniProt Q12866); assay: Binding affinity to wild-type human partial length MERTK (R557 to L884 residues) expressed in bacterial expression system assessed as remaining unbound target protein level at 1000 nM by Kinomescan method relative to control; method in brief: as §3
# [12] = target: Cyclin-dependent kinase 2 homolog (Plasmodium falciparum (isolate 3D7)) (UniProt P61075); assay: Binding affinity to wild-type Plasmodium falciparum full length PK5 (M1 to N288 residues) expressed in mammalian expression system assessed as remaining unbound target protein level at 1000 nM by Kinomescan method relative to control; method in brief: as §1
# [13] = target: Proto-oncogene tyrosine-protein kinase ROS (Homo sapiens) (UniProt P08922); assay: Binding affinity to wild-type human partial length ROS1 (A1921 to N2240 residues) expressed in bacterial expression system assessed as remaining unbound target protein level at 1000 nM by Kinomescan method relative to control
# [14] = target: Ribosomal protein S6 kinase alpha-6 (Homo sapiens) (UniProt Q9UK32); assay: Binding affinity to wild-type human partial length N-terminal RSK4 kinase domain 1 (M1 to E397 residues) expressed in mammalian expression system assessed as remaining unbound target protein level at 1000 nM by Kinomescan method relative to control; method in brief: as §3
# [15] = target: SNF-related serine/threonine-protein kinase (Homo sapiens) (UniProt Q9NRH2); assay: Binding affinity to wild-type human partial length SNRK (M1 to E339 residues) expressed in mammalian expression system assessed as remaining unbound target protein level at 1000 nM by Kinomescan method relative to control
# [16] = target: Serine/threonine-protein kinase 36 (Homo sapiens) (UniProt Q9NRP7); assay: Binding affinity to wild-type human partial length STK36 (M1 to T271 residues) expressed in bacterial expression system assessed as remaining unbound target protein level at 1000 nM by Kinomescan method relative to control
# [17] = target: Serine/threonine-protein kinase ULK1 (Homo sapiens) (UniProt O75385); assay: Binding affinity to wild-type human partial length ULK1 (M1 to T309 residues) expressed in mammalian expression system assessed as remaining unbound target protein level at 1000 nM by Kinomescan method relative to control
# [18] = target: Serine/threonine-protein kinase VRK2 (Homo sapiens) (UniProt Q86Y07); assay: Binding affinity to wild-type human partial length VRK2 (M1 to T336 residues) expressed in mammalian expression system assessed as remaining unbound target protein level at 1000 nM by Kinomescan method relative to control
# [19] = target: Cyclin-dependent kinase 1/cyclin B1 (Homo sapiens, UniProt P06493); assay: Inhibition of recombinant full length His-tagged human CDK1/CyclinB expressed in baculovirus expression system
# CDK3/Cyclin E = CDK3/Cyclin E (Homo sapiens, UniProt Q00526); assay: Inhibition of recombinant GST-tagged human CDK3/cyclin E1; format: protein-complex assay
# [20] = target: Cyclin-dependent kinase 14/Cyclin-Y (Homo sapiens, UniProt O94921); assay: Inhibition of recombinant GST-tagged human full length CDK14/cyclin Y (2 to end residues); format: protein-complex assay
# Homo sapiens = species on record: Homo sapiens; assay: Selectivity ratio of IC50 for recombinant full length His-tagged human CDK2/CyclinA to IC50 for recombinant full length His-tagged human CDK9/CyclinT1
# Cyclin-dependent kinase 9, sequence (P50750 whole entry, the tested form may be a part): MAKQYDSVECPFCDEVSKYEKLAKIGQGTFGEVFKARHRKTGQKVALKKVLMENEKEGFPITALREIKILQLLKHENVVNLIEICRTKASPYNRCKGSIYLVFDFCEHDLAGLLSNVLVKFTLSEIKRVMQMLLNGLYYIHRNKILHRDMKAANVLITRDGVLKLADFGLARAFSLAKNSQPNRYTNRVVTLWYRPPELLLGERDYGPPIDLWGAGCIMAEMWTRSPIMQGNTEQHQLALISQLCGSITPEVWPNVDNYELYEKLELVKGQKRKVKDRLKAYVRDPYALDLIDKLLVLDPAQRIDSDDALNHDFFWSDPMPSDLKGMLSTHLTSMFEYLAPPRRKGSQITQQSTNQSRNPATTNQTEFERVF
# Proto-oncogene tyrosine-protein kinase ROS (Homo sapiens), sequence (P08922 whole entry, the tested form may be a part): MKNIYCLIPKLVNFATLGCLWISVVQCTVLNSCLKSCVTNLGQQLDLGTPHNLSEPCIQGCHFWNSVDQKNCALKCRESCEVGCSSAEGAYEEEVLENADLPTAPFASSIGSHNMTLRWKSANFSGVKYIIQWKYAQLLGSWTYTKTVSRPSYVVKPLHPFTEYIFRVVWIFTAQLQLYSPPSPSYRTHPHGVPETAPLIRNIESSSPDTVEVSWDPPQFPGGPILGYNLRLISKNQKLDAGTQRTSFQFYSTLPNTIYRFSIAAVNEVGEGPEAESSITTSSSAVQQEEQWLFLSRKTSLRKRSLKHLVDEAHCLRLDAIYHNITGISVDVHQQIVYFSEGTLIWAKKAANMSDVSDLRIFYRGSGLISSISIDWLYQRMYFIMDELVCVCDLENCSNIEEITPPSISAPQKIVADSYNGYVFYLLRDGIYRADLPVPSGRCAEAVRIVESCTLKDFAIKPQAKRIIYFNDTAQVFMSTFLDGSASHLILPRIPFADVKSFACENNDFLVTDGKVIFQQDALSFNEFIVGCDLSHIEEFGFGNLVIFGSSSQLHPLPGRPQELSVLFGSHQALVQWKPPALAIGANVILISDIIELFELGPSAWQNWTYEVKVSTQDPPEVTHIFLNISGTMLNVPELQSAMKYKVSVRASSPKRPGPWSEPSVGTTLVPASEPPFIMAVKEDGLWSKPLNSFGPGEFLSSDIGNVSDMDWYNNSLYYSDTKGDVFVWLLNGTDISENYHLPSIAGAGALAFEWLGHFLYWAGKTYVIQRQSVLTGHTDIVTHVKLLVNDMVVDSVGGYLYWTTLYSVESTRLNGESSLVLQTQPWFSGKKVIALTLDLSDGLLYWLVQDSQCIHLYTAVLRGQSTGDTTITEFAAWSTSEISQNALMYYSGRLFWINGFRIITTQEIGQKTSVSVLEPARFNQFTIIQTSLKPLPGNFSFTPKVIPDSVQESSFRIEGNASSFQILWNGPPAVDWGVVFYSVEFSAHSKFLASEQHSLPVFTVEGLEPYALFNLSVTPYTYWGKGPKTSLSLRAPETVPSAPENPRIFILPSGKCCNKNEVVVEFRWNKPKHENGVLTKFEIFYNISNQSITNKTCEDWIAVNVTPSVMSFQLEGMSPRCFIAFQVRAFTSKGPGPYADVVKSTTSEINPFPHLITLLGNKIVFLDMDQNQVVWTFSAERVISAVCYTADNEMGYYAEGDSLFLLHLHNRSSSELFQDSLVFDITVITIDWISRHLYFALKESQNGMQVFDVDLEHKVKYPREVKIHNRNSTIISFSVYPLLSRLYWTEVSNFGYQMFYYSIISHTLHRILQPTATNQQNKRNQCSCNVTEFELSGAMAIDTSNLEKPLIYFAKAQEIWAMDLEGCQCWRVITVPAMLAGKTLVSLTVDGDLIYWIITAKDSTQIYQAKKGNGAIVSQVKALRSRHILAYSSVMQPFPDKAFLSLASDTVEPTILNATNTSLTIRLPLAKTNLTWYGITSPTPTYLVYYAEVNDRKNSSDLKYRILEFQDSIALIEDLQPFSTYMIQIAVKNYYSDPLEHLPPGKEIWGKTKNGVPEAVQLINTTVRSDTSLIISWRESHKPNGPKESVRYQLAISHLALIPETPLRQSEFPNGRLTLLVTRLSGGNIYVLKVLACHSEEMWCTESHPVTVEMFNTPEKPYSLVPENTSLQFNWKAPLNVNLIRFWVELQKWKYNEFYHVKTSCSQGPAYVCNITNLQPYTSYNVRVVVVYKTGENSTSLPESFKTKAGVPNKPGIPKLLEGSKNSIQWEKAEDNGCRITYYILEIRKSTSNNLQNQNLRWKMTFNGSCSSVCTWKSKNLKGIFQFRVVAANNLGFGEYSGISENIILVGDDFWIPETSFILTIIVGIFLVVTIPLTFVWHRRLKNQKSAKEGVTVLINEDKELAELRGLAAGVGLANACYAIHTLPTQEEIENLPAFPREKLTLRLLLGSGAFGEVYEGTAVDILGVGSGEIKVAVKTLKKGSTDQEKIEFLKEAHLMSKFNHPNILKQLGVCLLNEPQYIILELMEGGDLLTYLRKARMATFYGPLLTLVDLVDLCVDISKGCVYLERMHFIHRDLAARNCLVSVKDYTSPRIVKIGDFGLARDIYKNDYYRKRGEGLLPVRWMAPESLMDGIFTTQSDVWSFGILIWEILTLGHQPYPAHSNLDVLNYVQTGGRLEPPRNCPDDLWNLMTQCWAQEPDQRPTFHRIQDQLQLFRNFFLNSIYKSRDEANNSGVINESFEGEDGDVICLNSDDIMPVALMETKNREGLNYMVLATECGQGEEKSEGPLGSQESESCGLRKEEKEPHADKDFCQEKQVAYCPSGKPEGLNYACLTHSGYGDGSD
# Ribosomal protein S6 kinase alpha-6 (Homo sapiens), sequence (Q9UK32 whole entry, the tested form may be a part): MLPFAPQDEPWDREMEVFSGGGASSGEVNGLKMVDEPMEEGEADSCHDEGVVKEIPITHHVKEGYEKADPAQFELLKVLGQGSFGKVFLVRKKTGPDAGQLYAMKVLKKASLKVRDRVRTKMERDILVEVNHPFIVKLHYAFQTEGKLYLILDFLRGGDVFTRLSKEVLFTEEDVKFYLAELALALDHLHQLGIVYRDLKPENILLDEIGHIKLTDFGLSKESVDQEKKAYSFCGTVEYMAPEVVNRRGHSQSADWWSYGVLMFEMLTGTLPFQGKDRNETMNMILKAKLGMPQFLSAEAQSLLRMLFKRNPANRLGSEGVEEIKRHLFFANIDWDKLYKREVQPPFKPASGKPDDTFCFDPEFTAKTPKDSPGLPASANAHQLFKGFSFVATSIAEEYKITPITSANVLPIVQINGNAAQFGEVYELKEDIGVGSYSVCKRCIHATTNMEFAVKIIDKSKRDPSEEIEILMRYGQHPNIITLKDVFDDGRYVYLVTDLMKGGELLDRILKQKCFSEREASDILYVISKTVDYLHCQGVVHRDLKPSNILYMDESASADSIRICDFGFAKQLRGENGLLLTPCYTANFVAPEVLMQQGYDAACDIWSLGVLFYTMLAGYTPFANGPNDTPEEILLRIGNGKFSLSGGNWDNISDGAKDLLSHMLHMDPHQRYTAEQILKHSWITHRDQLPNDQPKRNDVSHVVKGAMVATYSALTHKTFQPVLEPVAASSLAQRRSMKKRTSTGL
# Tyrosine-protein kinase Mer (Homo sapiens), sequence (Q12866 whole entry, the tested form may be a part): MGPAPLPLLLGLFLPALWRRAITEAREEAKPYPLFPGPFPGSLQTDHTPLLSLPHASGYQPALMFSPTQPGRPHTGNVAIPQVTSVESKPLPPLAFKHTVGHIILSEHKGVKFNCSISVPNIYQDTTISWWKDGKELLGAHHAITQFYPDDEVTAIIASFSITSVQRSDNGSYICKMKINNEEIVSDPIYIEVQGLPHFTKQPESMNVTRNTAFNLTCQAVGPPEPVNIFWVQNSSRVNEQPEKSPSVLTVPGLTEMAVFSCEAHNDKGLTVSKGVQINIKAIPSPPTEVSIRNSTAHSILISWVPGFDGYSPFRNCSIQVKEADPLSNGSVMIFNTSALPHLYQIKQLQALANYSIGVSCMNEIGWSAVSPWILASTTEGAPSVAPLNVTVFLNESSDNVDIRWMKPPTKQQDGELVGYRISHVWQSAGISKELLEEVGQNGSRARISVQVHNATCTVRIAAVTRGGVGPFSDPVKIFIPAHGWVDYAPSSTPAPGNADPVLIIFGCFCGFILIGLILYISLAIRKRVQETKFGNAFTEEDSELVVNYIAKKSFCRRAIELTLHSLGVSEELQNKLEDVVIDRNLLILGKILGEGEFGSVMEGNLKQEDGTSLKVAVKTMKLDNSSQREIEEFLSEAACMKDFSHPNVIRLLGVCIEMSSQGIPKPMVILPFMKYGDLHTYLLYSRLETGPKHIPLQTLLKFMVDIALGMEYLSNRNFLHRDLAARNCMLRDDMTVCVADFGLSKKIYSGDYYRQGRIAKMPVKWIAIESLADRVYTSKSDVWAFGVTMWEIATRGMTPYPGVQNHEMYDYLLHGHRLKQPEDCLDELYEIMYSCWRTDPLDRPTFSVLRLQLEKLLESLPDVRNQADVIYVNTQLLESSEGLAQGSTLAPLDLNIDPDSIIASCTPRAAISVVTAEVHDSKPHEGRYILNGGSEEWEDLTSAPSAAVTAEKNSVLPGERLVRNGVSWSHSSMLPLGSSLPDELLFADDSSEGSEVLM
# Serine/threonine-protein kinase VRK2 (Homo sapiens), sequence (Q86Y07 whole entry, the tested form may be a part): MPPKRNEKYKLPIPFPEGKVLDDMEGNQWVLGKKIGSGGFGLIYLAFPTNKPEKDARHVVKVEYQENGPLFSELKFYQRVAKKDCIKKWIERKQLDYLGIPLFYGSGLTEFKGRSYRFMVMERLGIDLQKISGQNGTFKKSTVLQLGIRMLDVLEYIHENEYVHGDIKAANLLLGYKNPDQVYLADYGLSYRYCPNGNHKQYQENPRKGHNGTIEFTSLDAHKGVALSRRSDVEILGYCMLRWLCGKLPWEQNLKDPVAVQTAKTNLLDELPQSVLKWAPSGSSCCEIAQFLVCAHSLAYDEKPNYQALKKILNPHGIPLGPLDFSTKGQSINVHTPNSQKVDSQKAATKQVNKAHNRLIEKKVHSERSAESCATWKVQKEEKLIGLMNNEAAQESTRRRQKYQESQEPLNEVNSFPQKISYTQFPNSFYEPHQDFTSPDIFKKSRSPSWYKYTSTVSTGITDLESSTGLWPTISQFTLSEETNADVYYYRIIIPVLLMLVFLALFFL
smiles,measurement,setting,value
COCCN[C@H]1CC[C@H](Nc2cc(-c3csc(NCC4(C#N)CCOCC4)n3)c(Cl)cn2)CC1,EC50,[1],< 100 nM
same,inhibition,[1],Dose-dependent effect
same,Activity,[2],89%
same,Activity,[3],96%
same,Activity,[4],93%
same,Activity,[5],89%
same,Activity,[6],92%
same,Activity,[7],92%
same,Activity,[8],99%
same,Activity,[9],100%
same,Activity,[10],81%
same,Activity,[11],94%
same,Activity,[12],100%
same,Activity,[13],81%
same,Activity,[14],94%
same,Activity,[15],100%
same,Activity,[16],83%
same,Activity,[17],100%
same,Activity,[18],87%
same,IC50,[19],1340 nM
same,IC50,CDK3/Cyclin E,> 10 µM
same,IC50,[20],1680 nM
same,Ratio IC50,Homo sapiens,> 1000
